Measurements taken from article PMC8853157 (Medicinal Chemistry Research, 2022).
Entries after “also recorded” stand apart in the source; their conditions may differ.

Key:
[1] = molecular target: LFA-1/ICAM-1 (Homo sapiens, UniProt P20701); test: Jurkat T-cell adhesion assay; assay type: cell-based; details: for LFA-1/ICAM-1 antagonist activity in words / IC50 level in words: Jurkat T-cell adhesion assay; for LFA-1/ICAM-1 antagonist activity in words: compared with Lifitegrast
Method in brief: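 Jurkat E6-1 cells (RPMI 1640, 5% FBS, 37 °C, 5% CO2) labeled with 8 μM BCECF for 15 min at room temperature. Cells (5 × 10^5/well) preincubated with compound for 30 min at 37 °C, then settled 1 h at 37 °C on recombinant human ICAM-1–Fc-coated wells. Titration 10−10–10−4 M in triplicate lanes. Non-adherent cells washed off; adherent-cell fluorescence read; IC50 by four-parameter logistic regression.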

[2] = tested on: dry eye mice model; test: Goblet cell density; assay type: in vivo, C57/BL6 mice; details: 14 days, vs dry eye model group
Method in brief: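 Dry eye was induced in female C57/BL6 mice (6–8 weeks, n = 5/group) by RH 15, 2 m/s airflow, 21–23 °C and s.c. scopolamine hydrobromide (0.5 mg/0.2 ml) three times daily for 14 days. Eye drops (5 µL) went to both eyes twice daily. Central frozen sections (6 µm) were PAS-stained, and goblet cells per mm were counted by image analysis. Mean ± SEM, 10 eyes/group.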

[3] = tested on: dry eye mice model; test: TUNEL staining of corneal epithelium in dry eye mice model; assay type: in vivo, C57/BL6 mice; details: for TUNEL positive (Cy3 labeled) cells in cornea, apoptosis: 14 days, vs dry eye model group
Method in brief: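 Female C57/BL6 mice, 6–8 weeks, n=5/group. Dry eye induced over 14 days. Both eyes received 5 µL drops twice daily: test compound 5% or 7% W/V, vehicle, or 5% reference antagonist. Eyes then excised, OCT-embedded and cut into 6 µm frozen central sagittal sections. Sections TUNEL/DAPI-stained. TUNEL-positive cells counted in the central 200 µm corneal epithelial field at ×400. n=10 eyes/group; mean ± SEM.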

[4] = tested on: dry eye mice model; test: Dry eye mice model, overall effect; assay type: in vivo, C57/BL6 mice; details: 5% vs 7% (W/V) compound 1b, topical
Method in brief: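 Female C57/BL6 mice (6–8 weeks, n = 5/group) were kept at RH 15, airflow 2 m/s and 21–23 °C for 14 days, with s.c. scopolamine hydrobromide (0.5 mg/0.2 ml) three times daily. Test compound (5% or 7% W/V) was given as 5 µL drops to both eyes twice daily. Read-outs were fluorescein score summed over five corneal regions, PAS goblet density and TUNEL; 10 eyes/group.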

[5] = tested on: LFA-1/ICAM-1; details: read-out: previously reported IC50; HUT 78T cells; cited from earlier work

LFA-1/ICAM-1 (Homo sapiens, UniProt P20701), sequence (P20701 26-1170): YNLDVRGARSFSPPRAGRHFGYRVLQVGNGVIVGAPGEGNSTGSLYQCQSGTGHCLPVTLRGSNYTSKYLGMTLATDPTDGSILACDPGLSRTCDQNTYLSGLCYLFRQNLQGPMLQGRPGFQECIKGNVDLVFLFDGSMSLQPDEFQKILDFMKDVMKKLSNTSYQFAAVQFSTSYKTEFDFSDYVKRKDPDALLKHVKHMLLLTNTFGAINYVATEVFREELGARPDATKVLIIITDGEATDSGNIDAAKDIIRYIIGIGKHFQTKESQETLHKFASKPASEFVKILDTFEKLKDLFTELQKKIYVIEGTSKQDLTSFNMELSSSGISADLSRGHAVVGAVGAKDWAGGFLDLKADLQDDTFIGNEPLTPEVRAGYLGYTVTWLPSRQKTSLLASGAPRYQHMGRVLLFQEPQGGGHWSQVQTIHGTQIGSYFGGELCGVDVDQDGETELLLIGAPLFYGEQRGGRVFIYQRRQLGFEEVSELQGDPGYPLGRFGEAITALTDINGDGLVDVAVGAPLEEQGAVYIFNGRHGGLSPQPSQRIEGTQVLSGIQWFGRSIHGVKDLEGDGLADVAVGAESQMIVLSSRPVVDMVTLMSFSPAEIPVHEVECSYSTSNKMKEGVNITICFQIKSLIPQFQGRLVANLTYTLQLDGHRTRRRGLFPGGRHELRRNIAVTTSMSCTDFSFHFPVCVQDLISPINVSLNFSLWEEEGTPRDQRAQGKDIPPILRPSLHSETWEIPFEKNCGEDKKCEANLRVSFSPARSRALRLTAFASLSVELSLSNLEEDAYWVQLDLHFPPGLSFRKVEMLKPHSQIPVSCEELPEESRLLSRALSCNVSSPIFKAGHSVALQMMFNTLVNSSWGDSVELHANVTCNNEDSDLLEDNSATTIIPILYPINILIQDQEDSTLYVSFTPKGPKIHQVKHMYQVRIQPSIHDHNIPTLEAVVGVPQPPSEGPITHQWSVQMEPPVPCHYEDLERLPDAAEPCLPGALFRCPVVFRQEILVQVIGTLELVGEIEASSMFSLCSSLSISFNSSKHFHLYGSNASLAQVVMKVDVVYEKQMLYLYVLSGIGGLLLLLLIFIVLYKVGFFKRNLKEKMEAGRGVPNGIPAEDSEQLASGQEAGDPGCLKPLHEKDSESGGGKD
LFA-1/ICAM-1 (Homo sapiens, UniProt P20701), sequence (P05107 23-769 partner): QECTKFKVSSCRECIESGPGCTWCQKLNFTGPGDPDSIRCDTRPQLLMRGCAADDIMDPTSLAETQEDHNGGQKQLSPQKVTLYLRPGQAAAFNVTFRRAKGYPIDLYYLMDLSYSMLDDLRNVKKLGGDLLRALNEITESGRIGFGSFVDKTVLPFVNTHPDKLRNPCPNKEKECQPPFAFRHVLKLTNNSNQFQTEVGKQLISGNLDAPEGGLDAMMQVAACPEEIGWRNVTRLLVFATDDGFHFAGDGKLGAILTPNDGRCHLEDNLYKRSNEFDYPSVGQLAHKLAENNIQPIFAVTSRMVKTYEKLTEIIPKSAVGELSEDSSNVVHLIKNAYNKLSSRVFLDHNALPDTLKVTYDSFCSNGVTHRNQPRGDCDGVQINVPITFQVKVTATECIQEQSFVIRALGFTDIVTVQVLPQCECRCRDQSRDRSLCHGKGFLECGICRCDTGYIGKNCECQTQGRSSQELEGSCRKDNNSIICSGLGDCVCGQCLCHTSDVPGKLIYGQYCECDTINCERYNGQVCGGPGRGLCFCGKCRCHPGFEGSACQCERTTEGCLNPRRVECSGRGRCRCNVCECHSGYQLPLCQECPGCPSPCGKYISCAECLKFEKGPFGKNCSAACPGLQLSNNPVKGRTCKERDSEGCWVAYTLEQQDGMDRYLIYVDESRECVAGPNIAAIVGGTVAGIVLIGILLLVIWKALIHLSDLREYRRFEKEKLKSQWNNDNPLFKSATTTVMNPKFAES

Structure (SMILES) | IC50 level in words [1] | LFA-1/ICAM-1 antagonist activity in words [1] | other results
CS(=O)(=O)c1cccc(C[C@H](NC(=O)c2c(Cl)cc3c(c2Cl)CCN(S(=O)(=O)c2ccc4ccoc4c2)C3)C(=O)O)c1 [Compound 1a, (S)-2-(2-(Benzofuran-6-ylsulfonyl)-5,7-dichloro-1,2,3,4-tetrahydroisoquinoline-6-carboxamido)-3-(3-(methylsulfonyl)phenyl)propanoic acid] | – | decreased LFA-1/ICAM-1 antagonist activity obviously | –
CS(=O)(=O)c1cccc(C[C@H](NC(=O)c2c(Cl)cc3c(c2Cl)CCN(C(=O)NCc2ccc4ccoc4c2)C3)C(=O)O)c1 [Compound 1b, (S)-2-(2-((Benzofuran-6-ylmethyl)carbamoyl)-5,7-dichloro-1,2,3,4-tetrahydroisoquinoline-6-carboxamido)-3-(3-(methylsulfonyl)phenyl)propanoic acid] | – | certain LFA-1/ICAM-1 antagonist activity | density of goblet cells on conjunctival epithelium ([2]; 5% (W/V) compound 1b): significantly increased the density of goblet cells; also recorded: significantly increased goblet cell density; density of goblet cells on conjunctival epithelium ([2]; 7% (W/V) compound 1b): significantly increased the density of goblet cells; also recorded: significantly increased goblet cell density; TUNEL positive (Cy3 labeled) cells in cornea, apoptosis ([3]; 5% (W/V) compound 1b): markedly decreased; also recorded: protective effect on apoptosis of ocular surface cells; anti-apoptotic effect compared with Lifitegrast treatment group ([3]; 5% or 7% compound 1b vs 5% Lifitegrast): weaker than that of Lifitegrast; TUNEL positive (Cy3 labeled) cells in cornea, apoptosis ([3]; 7% (W/V) compound 1b): markedly decreased; also recorded: protective effect on apoptosis of ocular surface cells; difference in effect between the two concentrations [4]: no statistical difference in the effect between 5% and 7%
CS(=O)(=O)c1cccc(C[C@H](NC(=O)c2c(Cl)cc3c(c2Cl)CCN(C(=O)Cc2ccc4occc4c2)C3)C(=O)O)c1 [Compound 1c, (S)-2-(2-(2-(Benzofuran-5-yl)acetyl)-5,7-dichloro-1,2,3,4-tetrahydroisoquinoline-6-carboxamido)-3-(3-(methylsulfonyl)phenyl)propanoic acid] | several micromol levels | certain LFA-1/ICAM-1 antagonist activity | –
CS(=O)(=O)c1cccc(C[C@H](NC(=O)c2c(Cl)cc3c(c2Cl)CCN(C(=O)c2ccc4ncnn4c2)C3)C(=O)O)c1 [Compound 1d, (S)-2-(2-([1,2,4]Triazolo[1,5-a]pyridine-6-carbonyl)-5,7-dichloro-1,2,3,4-tetrahydroisoquinoline-6-carboxamido)-3-(3-(methylsulfonyl)phenyl)propanoic acid] | – | decreased LFA-1/ICAM-1 antagonist activity obviously | –
C#Cc1cccc(C(=O)N2CCc3c(cc(Cl)c(C(=O)N[C@@H](Cc4cccc(S(C)(=O)=O)c4)C(=O)O)c3Cl)C2)c1 [Compound 1e, (S)-2-(2-(3-Ethynylbenzoyl)-5,7-dichloro-1,2,3,4-tetrahydroisoquinoline-6-carboxamido)-3-(3-(methylsulfonyl)phenyl)propanoic acid] | – | decreased LFA-1/ICAM-1 antagonist activity obviously | –
O=C(NC(Cc1ccc2ncccc2c1)C(=O)O)c1c(Cl)cc2c(c1Cl)CCN(C(=O)c1ccc3ccoc3c1)C2 (centres unmarked) [Compound 1f, 2-(2-(Benzofuran-6-carbonyl)-5,7-dichloro-1,2,3,4-tetrahydroisoquinoline-6-carboxamido)-3-(quinolin-6-yl)propanoic acid] | several micromol levels | – | –
O=C(NC(Cc1ccc2c(c1)S(=O)(=O)CC2)C(=O)O)c1c(Cl)cc2c(c1Cl)CCN(C(=O)c1ccc3ccoc3c1)C2 (centres unmarked) [Compound 1g, 2-(2-(Benzofuran-6-carbonyl)-5,7-dichloro-1,2,3,4-tetrahydroisoquinoline-6-carboxamido)-3-(1,1-dioxido-2,3-dihydrobenzo[b]thiophen-6-yl)propanoic acid] | – | loss of activity | –
O=C1CCc2ccc(CC(NC(=O)c3c(Cl)cc4c(c3Cl)CCN(C(=O)c3ccc5ccoc5c3)C4)C(=O)O)cc2N1 (centres unmarked) [Compound 1h, 2-(2-(Benzofuran-6-carbonyl)-5,7-dichloro-1,2,3,4-tetrahydroisoquinoline-6-carboxamido)-3-(2-oxo-1,2,3,4-tetrahydroquinolin-7-yl)propanoic acid] | several micromol levels | – | –
CS(=O)(=O)c1cccc(C[C@H](NC(=O)c2c(Cl)cc3c(c2Cl)CCN(C(=O)c2ccc4ccoc4c2)C3)C(=O)O)c1 [Lifitegrast, reference compound] | – | – | IC50 ([1]; IC50, Jurkat T-cell adhesion assay, text and Fig. 3): ~10.5 nM; IC50 [5]: 9 nM
